Screening data deposited in PubChem BioAssay by several laboratories.
FAK inh = FAK kinase inhibitors, primary screen, biochemical. Focal adhesion kinase 1 (Homo sapiens), Q05397. biochemical FAK kinase activity assay. inhibition, %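 (tested at 7 µM)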. actives 0.84% (n = 97,000). AID 727, 2007; in the data active = inhibition above about 19%
Rev-RRE block = HIV-1 Rev-RRE binding inhibitors, primary screen, biochemical, FRET, protein-RNA interaction; Rev peptide-RRE RNA binding; inhibition, % at 8 µM; actives 0.79% (n = 97,000); AID 704, 2007;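 active = inhibition above the screen-wide mean plus 3 SD, cut at about 35% in these data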
Target sequence (P05866 whole entry, looked up): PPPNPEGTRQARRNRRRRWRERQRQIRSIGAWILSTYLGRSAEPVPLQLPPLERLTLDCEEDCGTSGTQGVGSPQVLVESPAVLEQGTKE
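Test system: labelled RRE RNA duplex and labelled Rev peptide. Times: 5 min compound–RNA preincubation, then 15 min with peptide, 25 °C. Doses: single-dose 8 µM. Measured by: FRET, excitation 480 nm, emission 540 nm donor and 671 nm acceptor. Measure: % inhibition of FRET ratio versus controls.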
PLK1 inh = human PLK1 kinase inhibitors, primary screen, biochemical, TR-FRET; Serine/threonine-protein kinase PLK1 (Homo sapiens), P53350; recombinant PLK1 kinase, TR-FRET peptide phosphorylation; inhibition, % at 10 µM; actives 0.53% (n = 97,000); AID 619, 2007;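 active = inhibition of 50% or more in the single-concentration screen; inactive = inhibition below 50%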
PLK1 PBD inh = Plk1 polo box domain binding inhibitors, primary screen, biochemical, fluorescence polarization; Serine/threonine-protein kinase PLK1 (Homo sapiens), P53350; Plk1 PBD phosphopeptide binding; inhibition, %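 (tested at about 20 µM)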; actives 0.13% (n = 97,000); in the data active = inhibition above about 34%, passing the limit was not always enough
F-actin modifier = modifiers of F-actin cytoskeleton organization, primary screen, imaging, HUVEC, phalloidin staining, high-content imaging; HUVEC TNFa F-actin phalloidin imaging; inhibition, % at 2 µM; actives 0.18% (n = 91,000);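 active = inhibition above the batch mean plus 3 SD and confirmed as a hit by visual image inspection, cut at about 30% in these data, passing the limit was not always enough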
E-sel TNF inh = E-selectin induction blockers in HUVEC – imaging, immunofluorescence, high content, primary screen; inhibition, % at 2 µM; HUVEC TNFa-induced E-selectin immunofluorescence; actives 0.71% (n = 120,000);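 active = inhibition above the batch mean plus 3 SD, and confirmed as a hit on visual image review, cut at about 43% in these data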
Numbers stand for hits; n = inactive; x = no result given; [ ] = remark or other dose. Hits are enriched below; roughly 2.2% of the tested compounds scored in any of these assays.

SMILES	FAK inh	Rev-RRE block	PLK1 inh	PLK1 PBD inh	F-actin modifier	E-sel TNF inh
CC(Sc1nnc(-c2cccs2)n1Cc1ccccc1)C(=O)NCc1ccc2c(c1)OCO2 (stereo unspecified)	n	n	n	n	x	80.4
COc1cc(C)c(CNc2cccc(C)c2)cc1C	n	n	n	n	n	n
Cc1ccc(NC(=O)N(Cc2ccc3c(c2)OCO3)Cc2cc3cc4c(cc3[nH]c2=O)OCCO4)cc1	n	n	n	n	n	n
CCCn1nc(-c2ccccc2)c2nc3ccccc3nc21	n	94.1[fluorescence artefact?]	n	n	n	n
COc1ccc(/C=C/C(=O)c2c(O)cc(C)oc2=O)c(OC)c1	n	89.5[fluorescence artefact?]	n	n	n	x
Cn1nc(C(F)(F)F)c(C(=O)Nc2ccc(F)cc2F)c1Sc1ccc(C(F)(F)F)cc1	n	n	n	n	62.9	n
CC(C)C(=O)N(c1ccc(F)cc1)C1C=CS(=O)(=O)C1 (stereo unspecified)	n	n	n	n	n	81.7
O=c1ccc2ccc(OCc3nnc(-c4ccccc4Br)o3)cc2o1	n	n	n	n	n	73.5
CN1CCN(c2nc(-c3ccncc3)nc3ccccc23)CC1	n	n	53	n	n	n
CCn1nc(C)c(Br)c1Nc1ccc(Br)cc1	x	x	x	x	x	n
COC(=O)c1ccccc1NS(=O)(=O)c1ccc2c3c(cccc13)C(=O)N2	n	n	n	n	n	74.0
O=C(O)c1cn(Cc2ccccc2)nc1-c1cccnc1	x	x	x	x	x	n
O=C(CCN1CCN(c2ccccc2)CC1)Nc1nccs1	n	n	65.4	n	n	n
COc1ccc(CNC(=O)c2ccc(NC(=O)CC3SC(N4CCCCC4)=NC3=O)cc2)cc1 (stereo unspecified)	n	n	n	n	n	77.4
COc1cccc(N2CCN(c3ncnc4c3[nH]c3ccc(F)cc34)CC2C)c1 (stereo unspecified)	n	n	n	n	n	96.7
Cc1ccc(N(C)C(=O)N2CCN(S(=O)(=O)c3c(C)cc(C)cc3C)CC2)cc1	n	n	n	n	n	n
COc1ccc(CCNC(=O)Cn2c(=O)n(-c3ccc(F)cc3)c(=O)c3sccc32)cc1OC	x	x	x	x	x	n
CCOC(=O)CSc1nnc(CNC(=O)c2cc(OCC)c(OCC)c(OCC)c2)n1C	n	n	n	n	n	n
CCCCC(=O)OCC(=O)Nc1ccc(C)c(F)c1	x	x	x	x	x	n
CCN(CC)c1ccc2c(c1)OC(N)=C(C#N)C2c1cccnc1 (stereo unspecified)	n	121.0[fluorescence artefact?]	n	n	n	x
C=C(C)CC(NCCc1ccccc1)c1ccco1 (stereo unspecified)	x	x	x	x	x	71.6
CCOc1cc(C(=O)NCc2nnc(SCC(=O)OC)n2C)cc(OCC)c1OCC	x	x	x	x	x	71.1
COCCNC(=O)c1ccccc1NC(=O)c1cccc([N+](=O)[O-])c1C	x	x	x	x	x	60.4
CCn1c(SCC(=O)Nc2ccccc2)nnc1C1CCCCC1	n	n	n	n	n	60.2
O=C(NCCC1=CCCCC1)c1coc(=O)c(Br)c1	n	n	n	n	n	85.7
SMILES	FAK inh	Rev-RRE block	PLK1 inh	PLK1 PBD inh	F-actin modifier	E-sel TNF inh
CCOC(=O)C1CCC2(CC1)C(C#N)=C(N)Oc1n[nH]c(C)c12 (stereo unspecified)	n	n	69.9	n	n	n
O=C(CC1(O)C(=O)Nc2ccccc21)c1ccccc1 (stereo unspecified)	n	n	65	n	x	x
CC1Cc2cc(/C(O)=C3/C(=O)C(=O)N(CCCn4ccnc4)C3c3ccco3)ccc2O1 (stereo unspecified)	n	n	n	n	n	n
COn1cnnc1-c1ccccc1	n	41	n	n	n	x
CC(C)NC(=O)c1sc2nc(-c3cccs3)cc(-c3cccs3)c2c1N	n	n	n	n	n	n
COc1cc(/C=C\C(=O)NCc2ccc3c(c2)cc(C)n3C)cc(OC)c1OC	x	x	x	x	x	n
Cc1ccc2sc(-c3ccc(NC(=O)/C=C\C(=O)O)cc3)nc2c1	x	x	x	x	x	n
Cc1cc(C)cc(OCC(O)CN2CCC(CN3C(=O)c4cccc5cccc(c45)C3=O)CC2)c1 (stereo unspecified)	x	x	n	x	x	x
